These results are taken from ChEMBL document CHEMBL1926607 (J Med Chem, 2011).

Experiment [1] deals with T1, 5-hydroxytryptamine receptor 1A (Homo sapiens) (UniProt P08908).
T1 sequence (whole entry): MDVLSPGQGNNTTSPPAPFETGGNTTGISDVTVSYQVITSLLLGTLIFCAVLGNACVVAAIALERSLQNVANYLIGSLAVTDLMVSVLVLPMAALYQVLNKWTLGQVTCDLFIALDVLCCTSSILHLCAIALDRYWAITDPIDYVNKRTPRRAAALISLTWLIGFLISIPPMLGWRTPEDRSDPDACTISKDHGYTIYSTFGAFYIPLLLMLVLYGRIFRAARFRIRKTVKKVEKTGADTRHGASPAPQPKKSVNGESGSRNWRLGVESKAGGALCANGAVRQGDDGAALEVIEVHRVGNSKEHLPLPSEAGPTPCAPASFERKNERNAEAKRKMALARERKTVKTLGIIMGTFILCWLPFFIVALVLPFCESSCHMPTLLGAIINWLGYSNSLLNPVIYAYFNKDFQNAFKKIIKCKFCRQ
The experiment can be described thus: Agonist activity at human 5HT1A receptor expressed in human HeLa cells assessed as inhibition of forskolin-stimulated cAMP production pretreated 20 mins before forskolin challenge measured after 2 hrs by RIA relative to control. It is filed as functional, cell-based. For orientation: Changes in cAMP serve as a functional read-out for many G protein-coupled receptors.

The target of experiment [2] is 5-hydroxytryptamine receptor 2A (Rattus norvegicus, UniProt P14842). As to the kind of experiment: Displacement of [3H]ketanserin from 5HT2A receptor in Sprague-Dawley albinus rat frontal cortex membranes after 15 mins. The experiment is classed as cell membranes, Membrane. In a few lines: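 Rat frontal cortex membranes (male Sprague–Dawley, 180–200 g). Nonspecific binding was set with 1 μM cinanserin.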

The target in experiment [3] is T1, 5-hydroxytryptamine receptor 1A (Homo sapiens). As to the kind of experiment: Partial agonist activity at human 5HT1A receptor expressed in human HeLa cells assessed as inhibition of forskolin-stimulated cAMP production pretreated 20 mins before forskolin challenge measured after 2 hrs by RIA. It is filed as functional, cell-based. The procedure, abridged:
(§1)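 HeLa cells stably expressing the h5-HT1AR, grown in DMEM with 2 mM glutamine, 1 mM pyruvate and 10% heat-inactivated FCS, and used after 2–3 days at about 7.5 × 10^4 cells/well. After a PBS wash, cells were incubated 10 min in PBS with 0.5 mM isobutylmethylxanthine and 10 μM forskolin, with or without compound. The reaction was stopped with ice-cold ethanol, extracted 2 h and lyophilized; cAMP was measured by RIA.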

In experiment [4] the target is T2, 5-hydroxytryptamine receptor 1A (Rattus norvegicus, UniProt P19327).
T2 sequence (P19327 whole entry): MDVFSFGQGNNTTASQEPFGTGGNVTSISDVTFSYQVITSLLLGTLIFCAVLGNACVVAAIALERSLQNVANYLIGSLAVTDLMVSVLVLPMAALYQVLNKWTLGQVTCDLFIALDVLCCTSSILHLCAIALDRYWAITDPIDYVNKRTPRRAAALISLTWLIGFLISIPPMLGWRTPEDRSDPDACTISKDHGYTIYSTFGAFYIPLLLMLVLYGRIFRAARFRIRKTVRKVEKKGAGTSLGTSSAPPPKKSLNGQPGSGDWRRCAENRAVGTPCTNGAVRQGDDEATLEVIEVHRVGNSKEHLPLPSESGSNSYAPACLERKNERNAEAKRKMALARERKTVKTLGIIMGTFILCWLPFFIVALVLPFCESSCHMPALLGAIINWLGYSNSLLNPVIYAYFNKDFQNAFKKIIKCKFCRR
The experiment can be described thus: Displacement of [3H]-8-OH-DPAT from 5-HT1A receptor in Sprague-Dawley albinus rat cerebral cortex membranes after 15 mins. The experiment is classed as cell membranes, Membrane.

Experiment [5] relates to Rattus norvegicus. As to the kind of experiment: Neuroprotective activity in permanent middle cerebral artery occlusion-induced ischemic in Sprague-Dawley rat assessed as decrease in cortical infract volume at 40 ug/kg/h, iv administered 1 hr before ischemia and 1 hr after ischemia measured after 24 hrs (reference value: 399 +/- 38 mm3). The experiment is classed as functional.

Experiment [6] can be described thus: Neuroprotective activity in Wistar rat hippocampi primary neuronal cells assessed as protection against serum-deprivation induced cell death at 0.1 uM after 24 hrs by MTT assay. The experiment is classed as functional, Hippocampus, Primary neuron. In a few lines:
(§2)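 Mixed neuron-glia cultures from E18 Wistar rat hippocampi (Neurobasal plus 10% FCS), used at 11 days in vitro. Medium replaced by saline to withdraw serum; cells held 24 h with compound. Cell survival measured by MTT reduction, expressed as % protection.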
For orientation: Tetrazolium dyes change colour on reduction, which living cells bring about.

The test system of experiment [7] is Rattus norvegicus. The experiment can be described thus: Neuroprotective activity in permanent middle cerebral artery occlusion-induced ischemic in Sprague-Dawley rat assessed as decrease in sub-cortical infract volume at 40 ug/kg/h, iv administered 1 hr before ischemia and 1 hr after ischemia measured after 24 hrs (reference value: 147 +/- 23 mm3). The experiment is classed as functional.

The nature of experiment [8]: Neuroprotective activity in Wistar rat hippocampi primary neuronal cells assessed as protection against oxygen-glucose deprivation induced cell death at 0.1 uM after 18 hrs by MTT assay. The experiment is classed as functional, Hippocampus, Primary neuron.
The test system of experiment [9] is Rattus norvegicus. The experiment can be described thus: Neuroprotective activity against permanent middle cerebral artery occlusion-induced focal ischemia in Sprague-Dawley rat assessed as decrease in total cerebral infract volume at 40 ug/kg/h, iv administered 1 hr before ischemia and 1 hr after ischemia measured after 24 hrs (reference value: 546 +/- 51 mm3). The experiment is classed as functional.

Experiment [10] in a line: Neuroprotective activity in Wistar rat hippocampi primary neuronal cells assessed as protection against serum-deprivation induced cell death at 1 uM after 24 hrs by MTT assay. It is filed as functional, Hippocampus, Primary neuron. In a few lines:
as §2

A short description of experiment [11]: Neuroprotective activity in Wistar rat hippocampi primary neuronal cells assessed as protection against oxygen-glucose deprivation induced cell death at 1 uM after 18 hrs by MTT assay. The experiment is classed as functional, Hippocampus, Primary neuron.
Experiment [12] can be described thus: Neuroprotective activity in Wistar rat hippocampi primary neuronal cells assessed as protection against glutamate-induced cell death at 1 uM treated 30 min before glutamate challenge measured after 22 hrs by MTT assay. The experiment is classed as functional, Hippocampus, Primary neuron. In a few lines: (§3)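 E18 fetal Wistar rat hippocampal neurons in neuron-enriched culture (Neurobasal, 2% B27, poly-L-lysine), used at 11 days in vitro. Compound added 30 min before 1 mM glutamate, exposure 22 h. Survival by MTT (mitochondrial dehydrogenase) read-out, reported as % protection.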

Experiment [13] can be described thus: Neuroprotective activity in Wistar rat hippocampi primary neuronal cells assessed as protection against glutamate-induced cell death at 0.1 uM treated 30 min before glutamate challenge measured after 22 hrs by MTT assay. It is filed as functional, Hippocampus, Primary neuron. In a few lines:
as §3

Experiment [14] concerns the target T3, 5-hydroxytryptamine receptor 1A (Homo sapiens, UniProt P08908).
T3 sequence (P08908 whole entry): T1 sequence (whole entry)
The experiment can be described thus: Agonist activity at human 5HT1A receptor expressed in human HeLa cells assessed as inhibition of forskolin-stimulated cAMP production […] measured after 2 hrs by RIA. It is filed as functional, cell-based. The procedure, abridged:
as §1

In another experiment the test system is Mus musculus. As to the kind of experiment: Antihypothermic activity in ip dosed Swiss mouse assessed as inhibition of 8-OH-DPAT-induced hypothermia administered 30 mins before 8-OH-DPAT challenge measured after 15 to 60 mins. The experiment is classed as functional. As to conditions: read-out: MED. The procedure, abridged: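 Male Swiss mice (23–28 g) were housed five per cage. Rectal temperature (probe at 2 cm) was read at 15, 30 and 60 min after injection. The response was the maximum fall from basal temperature, analysed by ANOVA with Student–Newman–Keuls test.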

Molecules are shown by their SMILES. pEC50, pKi: −log10 of the molar value. The source made the active and inactive calls. No cut-off for these calls is given here.

Chain of 5-hydroxytryptamine receptor 2A (P14842 whole entry): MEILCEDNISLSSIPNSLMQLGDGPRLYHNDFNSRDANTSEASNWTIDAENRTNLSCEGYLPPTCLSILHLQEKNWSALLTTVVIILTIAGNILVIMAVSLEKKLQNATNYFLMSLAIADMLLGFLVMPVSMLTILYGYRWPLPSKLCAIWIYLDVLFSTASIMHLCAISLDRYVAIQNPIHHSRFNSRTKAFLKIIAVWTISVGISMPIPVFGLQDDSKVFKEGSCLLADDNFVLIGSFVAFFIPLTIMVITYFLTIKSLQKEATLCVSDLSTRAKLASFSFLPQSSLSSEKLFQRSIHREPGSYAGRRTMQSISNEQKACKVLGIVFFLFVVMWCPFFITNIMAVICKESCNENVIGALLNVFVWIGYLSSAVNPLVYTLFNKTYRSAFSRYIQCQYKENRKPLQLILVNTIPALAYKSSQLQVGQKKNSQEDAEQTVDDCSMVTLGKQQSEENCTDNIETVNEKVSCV

For orientation: Emax means the maximal effect, on the per cent scale that the assay sets. Usually pKi stands for the negative decadic logarithm of the Ki, by convention in mol/L. Lower therefore signals a high Ki. As to `O=C1C2CCCCN2C(=O)N1CCCCNCC1CCc2ccccc2O1` (configuration not stated), in [1], the maximal effect (Emax) turned out to be 77.9%. Besides, the figures for the negative-log Ki (pKi) in experiment [2] and in [4] were < 6.00 and 8.62, respectively. Moreover, the result in experiment [3] was Active.
In the case of `O=C1c2ccccc2S(=O)(=O)N1CCCCNC[C@H]1CCc2ccccc2O1` [REPINOTAN], the Activity in the experiment with Rattus norvegicus [5] is reported as 271 mm3; in experiment [6], 31%; in the experiment on Rattus norvegicus [7], 106 mm3; in experiment [8], 78%; with Rattus norvegicus [9] it was 377 mm3.
As to `CCCN(CCC)C1CCc2cccc(O)c2C1` (configuration not stated) [8-OH-DPAT], the Activity in [10] is listed as 44%; in experiment [11], 54%; in experiment [12], 37%.
The pEC50 is the EC50 on a negative log10 scale, so that one unit is a factor of ten. As to `O=C1c2ccccc2S(=O)(=O)N1CCCCNCC1CCc2ccccc2O1` (racemic), the results for the Activity in experiment [13] and in experiment [6] were 16% and 26%, respectively. In experiment [14], the pEC50 is 8.82. Besides, the Emax in [1] came to 94.8%. Further, the minimal effective dose with Mus musculus stood at 0.15 mg/kg.
